Results published in ChEMBL document CHEMBL4196046, “Design, synthesis, and structure-activity-relationship of a novel series of CXCR4 antagonists” (Eur J Med Chem, 2018).
Activity calls are given as the source filed them. The rule behind the calls is not given here.

Experiments:
[1] = biological target: T1, C-X-C chemokine receptor type 4 (Homo sapiens, UniProt P61073); experiment: Displacement of 12G5-CXCL12 from CXCR4 in human HPBALL cells after 3 hrs by FACS analysis; type: cell-based
[2] = Apparent permeability across apical to basolateral side in human Caco2 cells at 2 uM by LC-MS/MS method; type: ADME, cell-based; conditions: Caco-2
[3] = Half life in mouse liver microsomes at 1 uM preincubated for 10 mins followed by NADPH addition measured after 30 to 60 mins by LC-MS/MS method; type: ADME, microsome
[4] = Intrinsic clearance in mouse liver microsomes at 1 uM preincubated for 10 mins followed by NADPH addition measured after 30 to 60 mins by LC-MS/MS method; type: ADME, microsome; conditions: read-out: CLH
[5] = biological target: T1, C-X-C chemokine receptor type 4; experiment: Antagonist activity at CXCR4 in human CD4+ T cells assessed as inhibition of CXCL12-mediated cytosolic calcium level preincubated with compounds followed by CXCL12 stimulation by calcium 4 dye-based FLIPR assay; type: functional, cell-based
[6] = Half life in human liver microsomes at 1 uM preincubated for 10 mins followed by NADPH addition measured after 30 to 60 mins by LC-MS/MS method; type: ADME, microsome
[7] = Efflux ratio of apparent permeability across basolateral to apical over apical to basolateral side in human Caco2 cells at 2 uM by LC-MS/MS method; type: ADME, cell-based; conditions: Caco-2
[8] = Intrinsic clearance in human liver microsomes at 1 uM preincubated for 10 mins followed by NADPH addition measured after 30 to 60 mins by LC-MS/MS method; type: ADME, microsome; conditions: read-out: CLH
[9] = biological target: Voltage-gated inwardly rectifying potassium channel KCNH2 (Homo sapiens, UniProt Q12809); experiment: Inhibition of human ERG expressed in CHO cells after 4 mins at -80 mV holding potential by Qpatch assay; type: cell-based
Sequence of Voltage-gated inwardly rectifying potassium channel KCNH2 (Q12809 whole entry): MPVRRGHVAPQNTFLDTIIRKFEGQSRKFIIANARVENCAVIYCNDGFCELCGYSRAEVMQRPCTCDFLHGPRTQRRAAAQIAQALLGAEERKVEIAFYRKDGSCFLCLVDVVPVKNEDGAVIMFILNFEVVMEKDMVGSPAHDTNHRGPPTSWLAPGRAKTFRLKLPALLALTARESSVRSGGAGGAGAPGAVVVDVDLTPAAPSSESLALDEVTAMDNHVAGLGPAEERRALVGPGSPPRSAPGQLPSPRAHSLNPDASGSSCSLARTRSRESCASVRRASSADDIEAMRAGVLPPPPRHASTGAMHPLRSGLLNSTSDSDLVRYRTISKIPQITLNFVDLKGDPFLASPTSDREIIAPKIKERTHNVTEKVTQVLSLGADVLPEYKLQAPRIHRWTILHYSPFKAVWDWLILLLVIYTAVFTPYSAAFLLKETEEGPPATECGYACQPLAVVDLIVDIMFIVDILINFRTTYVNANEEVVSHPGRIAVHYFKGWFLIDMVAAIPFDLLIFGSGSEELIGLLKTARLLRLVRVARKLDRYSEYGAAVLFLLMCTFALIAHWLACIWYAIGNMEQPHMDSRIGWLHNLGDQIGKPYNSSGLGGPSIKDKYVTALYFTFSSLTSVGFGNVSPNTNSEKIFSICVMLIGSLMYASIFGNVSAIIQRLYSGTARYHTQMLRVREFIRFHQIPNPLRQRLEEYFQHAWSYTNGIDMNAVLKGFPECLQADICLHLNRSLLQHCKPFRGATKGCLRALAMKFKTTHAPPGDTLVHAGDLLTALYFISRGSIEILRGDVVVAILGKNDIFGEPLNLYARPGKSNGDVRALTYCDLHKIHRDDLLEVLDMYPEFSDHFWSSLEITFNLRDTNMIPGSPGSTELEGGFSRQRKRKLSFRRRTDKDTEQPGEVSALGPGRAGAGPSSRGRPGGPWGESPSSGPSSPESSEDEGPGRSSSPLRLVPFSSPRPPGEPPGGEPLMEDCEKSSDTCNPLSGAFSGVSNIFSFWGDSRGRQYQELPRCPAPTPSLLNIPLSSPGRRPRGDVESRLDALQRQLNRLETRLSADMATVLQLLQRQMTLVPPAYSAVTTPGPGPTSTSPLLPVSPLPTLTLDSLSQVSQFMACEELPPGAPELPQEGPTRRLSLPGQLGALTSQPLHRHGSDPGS

[10] = biological target: T1, C-X-C chemokine receptor type 4; experiment: Antagonist activity at CXCR4-mediated chemotaxis in human MDA-MB-231 cells assessed as inhibition of CXCL12-induced cell invasion at 100 nM after 24 hrs by crystal violet staining-based microscopic matrigel assay; type: functional
In short: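 MDA-MB-231 cells (1 × 10⁵ cells/well) plus compound (100 nM) in upper chamber of 8-µm-pore Boyden inserts coated with 50mg/L Matrigel; CXCL12 in serum-free medium in lower chamber as chemoattractant. After 24 h, non-invaded cells wiped off; invaded cells fixed in cold methanol, crystal violet stained, counted in 10 random fields (100×). Three independent experiments; t-test vs control.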

[11] = biological target: T1, C-X-C chemokine receptor type 4; experiment: Potency index, ratio of AMD3100 IC50 to compound IC50 for CXCR4 in human CD4+ T cells; type: cell-based
MCF7 = experiment: Antiproliferative activity against human MCF7 cells at 400 nM after 24 to 48 hrs by MTT assay; type: functional, cell-based
In short: (§1)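 Cells seeded at 5 × 10³ cells/well, treated with compound, incubated at 37 °C, 5% CO₂ (48 h in methods; 24 h in figure legend), then 4 h with MTT reagent; formazan dissolved in DMSO, absorbance at 570 nm. Mean±SD of three independent experiments.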

[12] = Antiproliferative activity against HOSEC at 400 nM after 24 to 48 hrs by MTT assay; conditions: human, 0.4 µM; in short: as §1
CYP2D6 = CYP2D6 (Homo sapiens, UniProt P10635); experiment: Inhibition of CYP2D6 in human liver microsomes at 10 uM using dextromethorphan as substrate preincubated for 10 min followed by NADPH addition measured after 10 mins by LC-MS/MS analysis relative to control; type: ADME; conditions: probe dextromethorphan
Sequence of CYP2D6 (P10635 whole entry): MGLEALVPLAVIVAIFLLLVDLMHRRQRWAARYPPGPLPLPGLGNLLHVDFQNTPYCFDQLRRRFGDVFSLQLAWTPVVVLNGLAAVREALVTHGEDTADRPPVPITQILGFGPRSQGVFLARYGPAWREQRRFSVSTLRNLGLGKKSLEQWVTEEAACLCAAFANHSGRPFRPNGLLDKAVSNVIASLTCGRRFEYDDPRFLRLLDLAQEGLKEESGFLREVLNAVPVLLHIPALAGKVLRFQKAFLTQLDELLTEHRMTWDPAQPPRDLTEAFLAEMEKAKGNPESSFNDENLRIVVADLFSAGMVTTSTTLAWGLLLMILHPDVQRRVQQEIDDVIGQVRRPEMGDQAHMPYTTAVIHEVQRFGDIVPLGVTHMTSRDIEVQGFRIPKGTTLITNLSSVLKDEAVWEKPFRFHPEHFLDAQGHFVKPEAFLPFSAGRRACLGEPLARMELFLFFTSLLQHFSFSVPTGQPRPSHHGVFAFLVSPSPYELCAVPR

CYP3A4 = CYP3A4 (Homo sapiens, UniProt P08684); experiment: Inhibition of CYP3A4 in human liver microsomes at 10 uM using midazolam as substrate preincubated for 10 min followed by NADPH addition measured after 10 mins by LC-MS/MS analysis relative to control; type: ADME; conditions: probe midazolam
Sequence of CYP3A4 (P08684 whole entry): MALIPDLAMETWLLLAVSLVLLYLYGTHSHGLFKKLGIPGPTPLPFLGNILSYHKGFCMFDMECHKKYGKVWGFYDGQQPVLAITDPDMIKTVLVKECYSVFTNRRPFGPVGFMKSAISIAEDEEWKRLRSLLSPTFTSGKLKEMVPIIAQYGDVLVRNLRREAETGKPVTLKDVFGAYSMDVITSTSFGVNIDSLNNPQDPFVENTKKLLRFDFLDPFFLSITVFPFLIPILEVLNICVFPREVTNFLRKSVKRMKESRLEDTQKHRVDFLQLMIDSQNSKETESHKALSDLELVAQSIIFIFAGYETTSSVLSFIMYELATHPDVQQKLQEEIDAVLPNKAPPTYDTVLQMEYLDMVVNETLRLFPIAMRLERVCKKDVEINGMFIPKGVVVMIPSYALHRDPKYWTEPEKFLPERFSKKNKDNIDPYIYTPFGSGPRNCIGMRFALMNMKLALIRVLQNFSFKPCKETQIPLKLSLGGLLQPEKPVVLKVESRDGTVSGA

MDA-MB-231 = experiment: Antiproliferative activity against human MDA-MB-231 cells at 400 nM after 24 to 48 hrs by MTT assay; type: functional, cell-based; in short: as §1

T1 sequence (P61073 whole entry): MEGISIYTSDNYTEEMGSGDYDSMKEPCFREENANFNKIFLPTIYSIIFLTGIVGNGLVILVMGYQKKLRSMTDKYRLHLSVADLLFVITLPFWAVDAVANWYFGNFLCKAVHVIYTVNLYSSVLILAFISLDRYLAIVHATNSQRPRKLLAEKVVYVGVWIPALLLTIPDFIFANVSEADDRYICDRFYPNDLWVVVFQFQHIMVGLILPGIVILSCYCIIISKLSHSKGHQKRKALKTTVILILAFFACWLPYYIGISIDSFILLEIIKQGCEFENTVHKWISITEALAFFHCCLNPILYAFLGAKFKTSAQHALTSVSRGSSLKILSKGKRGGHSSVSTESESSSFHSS

Row | Compound | IC50 [1] | also measured
1 | CN1CCN(c2cc(CN(CCCCN)C3CCCc4cccnc43)ncn2)CC1 (stereo unspecified) | 18 nM | –
2 | CN(Cc1ccncn1)C1CCCc2cccnc21 (stereo unspecified) | > 10000 nM | –
3 | CN1CCN(c2nccc(CN(C)C3CCCc4cccnc43)n2)CC1 (stereo unspecified) | > 10000 nM | –
4 | CN(Cc1cc(NCCN2CCOCC2)ncn1)C1CCCc2cccnc21 (stereo unspecified) | 640 nM | –
5 | CN1CCN(c2cccc(CN(C)C3CCCc4cccnc43)n2)CC1 (stereo unspecified) | > 10000 nM | –
6 | CN1CCN(c2cc(CN(C)[C@H]3CCCc4cccnc43)ncn2)CC1 | 88 nM | Papp A→B at 2 µM [2]: 15 ×10⁻⁶ cm/s; half-life at 1 µM [3]: 1.4 min; CLint scaled at 1 µM [4]: 3860 mL/min/kg; IC50 [5]: 0.73 nM; half-life at 1 µM [6]: 7.7 min; efflux ratio at 2 µM [7]: 1.5; CLint scaled at 1 µM [8]: 226 mL/min/kg; IC50 [9]: > 30000 nM
7 | CN1CCN(c2ccnc(CN(C)C3CCCc4cccnc43)n2)CC1 (stereo unspecified) | 180 nM | –
8 | CN(C)c1cc(CN(C)C2CCCc3cccnc32)ncn1 (stereo unspecified) | > 10000 nM | –
9 | CN(C)CCN(C)c1cc(CN(C)C2CCCc3cccnc32)ncn1 (stereo unspecified) | 1020 nM | –
10 | CN1CCN(c2cc(CN(C)[C@@H]3CCCc4cccnc43)ncn2)CC1 | 1300 nM | IC50 [5]: 68 nM
11 | c1cc(CN2CCCNCCNCCCNCC2)ccc1CN1CCCNCCNCCCNCC1 | – | inhibition [10]: Active
12 | CN1CCN(c2cc(CN(C)C3CCCc4cccnc43)ncn2)CC1.Cl (stereo unspecified) | 54 nM | Ratio IC50 [11]: 8; Activity (MCF7): inactive; IC50 [5]: 2.3 nM; Activity [12]: Non-Toxic; inhibition at 10 min, 10 µM (CYP2D6): 3%; inhibition [10]: Active; inhibition at 10 min, 10 µM (CYP3A4): 9%; Activity (MDA-MB-231): inactive
13 | CN1CCN(c2cc(CN(CCCCNC(=O)OC(C)(C)C)C3CCCc4cccnc43)ncn2)CC1 (stereo unspecified) | 18 nM | –

Second part, led by results:

Row | IC50 [1] | Compound | also measured
14 | 2600 nM | CN(Cc1cc(N2CCNCC2)ncn1)C1CCCc2cccnc21 (stereo unspecified) | –
15 | > 10000 nM | CN1CCN(c2cc(CN(C)C3CCCc4cccnc43)ccn2)CC1 (stereo unspecified) | –
16 | > 10000 nM | CN(Cc1cc(N2CCN(C(=O)OC(C)(C)C)CC2)ncn1)C1CCCc2cccnc21 (stereo unspecified) | –
17 | 320 nM | CCN1CCN(c2cc(CN(C)C3CCCc4cccnc43)ncn2)CC1 (stereo unspecified) | –
18 | 200 nM | CN1CCN(c2ccnc(CN(C)C3CCCc4cccnc43)c2)CC1 (stereo unspecified) | –
19 | 290 nM | CN(Cc1cc(N2CCN(CCO)CC2)ncn1)C1CCCc2cccnc21 (stereo unspecified) | –
20 | 150 nM | CN(C)C1CCN(c2cc(CN(C)C3CCCc4cccnc43)ncn2)C1 (stereo unspecified) | –
21 | 1050 nM | CN(Cc1cc(N2CCN(CC3CC3)CC2)ncn1)C1CCCc2cccnc21 (stereo unspecified) | –
22 | 170 nM | CN1CCCN(c2cc(CN(C)C3CCCc4cccnc43)ncn2)CC1 (stereo unspecified) | –
23 | 210 nM | CC(C)N1CCN(c2cc(CN(C)C3CCCc4cccnc43)ncn2)CC1 (stereo unspecified) | –
24 | 630 nM | CN(C)C1CCN(c2cc(CN(C)C3CCCc4cccnc43)ncn2)CC1 (stereo unspecified) | –
